IC50 data for 30 molecules are collected here from PubChem BioAssay AID588556 (Sanford-Burnham Center for Chemical Genomics, 2011).

Active and inactive are the calls of the source.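 How the source made its calls: active means IC50 at or below 20 µM in the 24 hour cytotoxicity test; inactive means the rest.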

The assay deals with CHO-CHOP cells viability, ATPLite luminescence, 24 h. Briefly: cytotoxicity in CHO-CHOP reporter cells, SAR follow-up, cytotoxicity control for UPR apoptotic arm activator project, cell-based, 24 h exposure, ATPLite luminescence (AID 588556). The method, boiled down: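 Technique: ATPLite 1-Step luminescence / Test system: CHO-CHOP reporter cell line / Input: 500 cells per well / Timing: 16-18 h cell pre-culture, 24 h compound treatment, 37 °C / Compound dosing: dose-response series, final DMSO at most 1%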
In the case of `O=C(Nc1nc2cc(F)c(F)cc2s1)c1ccccn1`, the IC50 is 2660 nM.
Take `O=C(Nc1nc2cc(F)cc(F)c2s1)c1ccccn1`: the IC50 was 1830 nM.
Regarding `O=C(Nc1ccc(S(=O)(=O)N2CCCCC2)cc1)c1ccc([N+](=O)[O-])o1`, the IC50 is > 80000 nM (inactive).
In the case of `O=C(Nc1ccc(S(=O)(=O)C2CCOCC2)cc1)c1ccc([N+](=O)[O-])o1`, the IC50 is 66300 nM (inactive).
For the molecule `O=C(Nc1nc2ccc(C(F)(F)F)cc2s1)c1ccccn1`, the concentration for half-maximal inhibition (IC50) was 1220 nM.
As for `O=C(Nc1nc2ccc(F)cc2s1)c1ccccn1`, the IC50 is 1930 nM.
As to `O=C(Nc1nc2c(F)cccc2s1)c1ccccn1`, the IC50 is 1580 nM.
Consider `O=C(Nc1ccc(S(=O)(=O)C2CCCCC2)cc1)c1ccc([N+](=O)[O-])o1`, for which the IC50 was 26700 nM (inactive).
As to `O=C(Nc1ccc(S(=O)(=O)N2CCOCC2)cc1)c1ccc([N+](=O)[O-])o1`, the IC50 was 53500 nM (inactive).
Regarding `O=C(Nc1ccc(S(=O)(=O)N2CCC(Cl)CC2)cc1)c1ccc([N+](=O)[O-])o1`, the IC50 is 66800 nM (inactive).
Next, `O=C(Nc1ccc(S(=O)(=O)N2CCOCC2)cc1)c1ccc([N+](=O)[O-])s1`: > 80000 nM (inactive); `CC(C)(C)C1CCN(S(=O)(=O)c2ccc(NC(=O)c3ccc([N+](=O)[O-])o3)cc2)CC1`: 2420 nM; `O=C(Nc1ccc(S(=O)(=O)c2ccccc2)cc1)c1ccc([N+](=O)[O-])o1`: 40400 nM (inactive).
With `CC1(C)CCN(S(=O)(=O)c2ccc(NC(=O)c3ccc([N+](=O)[O-])o3)cc2)CC1`, the concentration for half-maximal inhibition (IC50) is 12600 nM.
On to `O=C(Nc1nc2ccc(F)c(F)c2s1)c1ccccn1`, for which the 50% inhibitory concentration (IC50) was 1420 nM.
On to `O=C(Nc1nc2c(F)c(F)ccc2s1)c1ccccn1`, for which the 50% inhibitory concentration (IC50) was 1680 nM.
As for `O=C(Nc1nc2c(F)ccc(F)c2s1)c1ccccn1`, the 50% inhibitory concentration (IC50) is 1670 nM.
Regarding `CC1CN(S(=O)(=O)c2ccc(NC(=O)c3ccc([N+](=O)[O-])o3)cc2)CC(C)O1` (stereo not given), the IC50 was 51400 nM (inactive).
For `O=C(Nc1ccc(S(=O)(=O)N2CCNCC2)cc1)c1ccc([N+](=O)[O-])o1`, the IC50 was > 80000 nM (inactive).
`O=C(Nc1nc2c(F)cc(F)cc2s1)c1ccccn1`: the IC50 was 1400 nM.
`O=C(Nc1ccc(S(=O)(=O)N2CCC3(CCCCC3)CC2)cc1)c1ccc([N+](=O)[O-])o1`: the 50% inhibitory concentration (IC50) is 1160 nM.
As for `O=C(Nc1ccc(S(=O)(=O)N2CCC(O)CC2)cc1)c1ccc([N+](=O)[O-])o1`, the IC50 was 45900 nM (inactive).
Next, `O=C(Nc1nc2cccc(F)c2s1)c1ccccn1`: 2350 nM.
In the case of `O=C(Nc1ccc(S(=O)(=O)N2CCCC2)cc1)c1ccc([N+](=O)[O-])o1`, the IC50 is 25000 nM (inactive).
For `CC1CCN(S(=O)(=O)c2ccc(NC(=O)c3ccc([N+](=O)[O-])o3)cc2)CC1`, the IC50 is > 80000 nM (inactive).
With `O=C(Nc1nc2c(Cl)cc(Cl)cc2s1)c1ccccn1`, the IC50 was 13300 nM.
`O=C(Nc1nc2ccc(Cl)cc2s1)c1ccccn1`: the IC50 was 1230 nM.
As for `Cc1cc(C)c2nc(NC(=O)c3ccccn3)sc2c1`, the half-inhibitory concentration (IC50) was 5310 nM.
Next, `O=C(Nc1nc2cc(F)ccc2s1)c1ccccn1`: 1570 nM; `O=C(Nc1ccc(S(=O)(=O)N2CCC(F)CC2)cc1)c1ccc([N+](=O)[O-])o1`: 32600 nM (inactive).
